Test results reported in ChEMBL document CHEMBL1122058, “Agents for the treatment of brain injury. 1. (Aryloxy)alkanoic acids” (J Med Chem, 1982).
The source made the active and inactive calls. No cut-off for these calls is given here.

Columns and labels:
[1] = Distribution coefficient (D %) between octanol and buffer of pH 7.4; format: physicochemical; settings: octanol/water
Felis catus [2] = species on record: Felis catus; assay: In vitro inhibition of HCO3- stimulated swelling in cat cerebrocortical tissue slice; format: functional; settings: read-out: I 50
Summary of the method: (§1)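 Cat cerebral cortex slices (~150 mg, 0.5 mm) incubated aerobically 60 min at 37 °C in K+-rich (27 mM) Hepes-buffered saline-glucose with test compound as Na salt. HCO3- (NaHCO3 or TEAB) added from sidearm at 20 min to 10 mM final; HCO3- flasks gassed with 2.5% CO2/97.5% O2. Swelling by reweighing; Na+/K+ by flame photometry, Cl- by amperometric titration. Units: per g initial fresh weight; means ± SE, Student's t test.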

[3] = Dissociation constant (pKa) (determined in 30% EtOH); format: physicochemical
Rattus norvegicus [4] = species on record: Rattus norvegicus; assay: Relative salidiuretic efficacy was scored in Rat; weak; format: functional, organism-based; settings: Urine
Rattus norvegicus [5] = species on record: Rattus norvegicus; assay: Relative salidiuretic efficacy was scored in Rat; inactive; format: functional, organism-based; settings: Urine
Felis catus [6] = assay: Relative salidiuretic efficacy was scored in cat upon intravenous administration of 20 mg/kg of Na salt; inactive; format: functional, organism-based; parameters: dose 20 mg/kg; settings: Urine
Felis catus [7] = assay: Mortality of animals recorded as the number of animals dead out of the total animals (16) taken for the study at dose 1 mg/kg; format: functional
Summary of the method: (§2)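 Adult conditioned cats (2.5–4 kg) under iv methohexital (13.25 mg/kg, plus 2.75 mg/kg if needed) received machine-induced acceleration/deceleration head injury. Forty min later they were paralysed with gallamine and ventilated with 6% O2/94% N2 for 60 min (arterial pO2 23 ± 1 torr). Drug was given iv 20 min post-injury, before hypoxemia. Mortality was scored as dead/total, chi-square tested.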

Rattus norvegicus [8] = species on record: Rattus norvegicus; assay: Relative salidiuretic efficacy was scored in Rat; Marginal; format: functional, organism-based; settings: Urine
Canis familiaris [9] = species on record: Canis familiaris; assay: Relative salidiuretic efficacy was scored in dog; Marginal; format: functional, organism-based; settings: Canis lupus familiaris; Urine
Felis catus [10] = assay: Mortality of animals recorded as the number of animals dead out of the total animals (18) taken for the study at dose 30 mg/kg given q.i.d.; format: functional; summary of the method: as §2
Canis familiaris [11] = species on record: Canis familiaris; assay: Relative salidiuretic efficacy was scored in dog; weak; format: functional, organism-based; settings: Canis lupus familiaris; Urine
Pan troglodytes [12] = species on record: Pan troglodytes; assay: Relative salidiuretic efficacy was scored in chimpanzee; weak; format: functional, organism-based; settings: Urine
Felis catus [13] = species on record: Felis catus; assay: In vitro inhibition of HCO3- stimulated swelling in cat cerebrocortical tissue slice; At no concentration was swelling inhibited 100%; format: functional; settings: read-out: I 50; summary of the method: as §1
Canis familiaris [14] = species on record: Canis familiaris; assay: Relative salidiuretic efficacy was scored in dog; moderate; format: functional, organism-based; settings: Canis lupus familiaris; Urine
Pan troglodytes [15] = species on record: Pan troglodytes; assay: Relative salidiuretic efficacy was scored in chimpanzee; moderate; format: functional, organism-based; settings: Urine
Rattus norvegicus [16] = species on record: Rattus norvegicus; assay: Relative salidiuretic efficacy was scored in Rat; moderate; format: functional, organism-based; settings: Urine

| Structure (SMILES) | Distribution [1] [%] | IC50 (Felis catus [2]) [nM] | pKa [3] | Relative salidiuretic activity (Rattus norvegicus [5]) | also measured |
| --- | --- | --- | --- | --- | --- |
| CCCC[C@@]1(C2CCCC2)Cc2cc(OCC(=O)O)c(Cl)c(Cl)c2C1=O | 99 | 50000 | 3.9 |  | Relative salidiuretic activity (Rattus norvegicus [4]): weak |
| CCCC[C@]1(C2CCCC2)Cc2cc(OCC(=O)O)c(Cl)c(Cl)c2C1=O | 99 | 0.3 | 3.9 |  | Relative salidiuretic activity (Rattus norvegicus [4]): weak |
| CCCC[C@]1(C2CCCC2)Cc2cc(OCCCC(=O)O)c(Cl)c(Cl)c2C1=O | 99.9 | 1000 | 4.4 | inactive |  |
| C[C@]1(C2CCCC2)Cc2cc(OCCCC(=O)O)c(Cl)c(Cl)c2C1=O | 99 | 10 | 5.7 | inactive | Relative salidiuretic activity (Felis catus [6]): inactive; Mortality (Felis catus [7]): 5 |
| CCCC[C@@]1(C2CCCC2)Cc2cc(OCCCC(=O)O)c(Cl)c(Cl)c2C1=O | 99.9 |  | 4.4 | inactive |  |
| C[C@@]1(C2CCCC2)Cc2cc(OCCCC(=O)O)c(Cl)c(Cl)c2C1=O | 99 | 250 | 5.7 |  | Relative salidiuretic activity (Rattus norvegicus [8]): inactive; Relative salidiuretic activity (Canis familiaris [9]): inactive |
| C[C@H]1CC2C(C(O)CC3(C)C2CC[C@]3(O)C(=O)COC(=O)CCC(=O)[O-])C2(C)C=CC(=O)C=C12.[Na+] (stereo partly drawn) |  |  |  |  | Mortality (Felis catus [10]): 9 |
| CCC(C)C(=O)c1ccc(OCC(=O)O)c(Cl)c1Cl (stereo not drawn) | 96 | 500 | 3.5 | inactive | Relative salidiuretic activity (Canis familiaris [11]): weak; Relative salidiuretic activity (Pan troglodytes [12]): weak |
| CC(C)(Oc1cc2c(c(Cl)c1Cl)C(=O)C(C)(C1CCCC1)C2)C(=O)O (racemic) | 98.6 | > 100000 | 3.7 |  |  |
| CCCC1(C2CCCC2)Cc2cc(OCCCC(=O)O)c(Cl)c(Cl)c2C1=O (racemic) | 99.6 |  | 4.1 |  | IC50 (Felis catus [13]): 8 nM; Relative salidiuretic activity (Rattus norvegicus [8]): Marginal |
| CC1(C2CCCC2)Cc2cc(OC/C=C/CC(=O)O)c(Cl)c(Cl)c2C1=O (racemic) | 98 | > 40000 | 5.1 |  |  |
| CCCCC1(C2CCCC2)Cc2cc(OCCCC(=O)O)c(Cl)c(Cl)c2C1=O (racemic) | 99.8 | 4 | 4.4 | inactive |  |
| CCC1(C2CCCC2)Cc2cc(OCC(=O)O)c(Cl)c(Cl)c2C1=O (racemic) | 97 | 1 | 3.9 |  | Relative salidiuretic activity (Canis familiaris [14]): moderate; Relative salidiuretic activity (Pan troglodytes [15]): moderate; Relative salidiuretic activity (Rattus norvegicus [16]): moderate |
